Screening data deposited in PubChem by The Scripps Research Institute Molecular Screening Center.
Shown are actives, neighbours in structure and some others; about 4.2% of the full set was active somewhere.
OX1R antag-1 – antagonists of human orexin 1 receptor. O43613. CHO/OX1R cells, Fluo-8 calcium fluorescence, orexin A. inhibition, % at 5 µM. hit rate 0.43% among 330,000. AID 434989;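 active = inhibition above its plate's threshold, mean inhibition of all tested compounds on the plate plus 3 SD, cut at about 37% in these data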
Target sequence (O43613 whole entry, looked up): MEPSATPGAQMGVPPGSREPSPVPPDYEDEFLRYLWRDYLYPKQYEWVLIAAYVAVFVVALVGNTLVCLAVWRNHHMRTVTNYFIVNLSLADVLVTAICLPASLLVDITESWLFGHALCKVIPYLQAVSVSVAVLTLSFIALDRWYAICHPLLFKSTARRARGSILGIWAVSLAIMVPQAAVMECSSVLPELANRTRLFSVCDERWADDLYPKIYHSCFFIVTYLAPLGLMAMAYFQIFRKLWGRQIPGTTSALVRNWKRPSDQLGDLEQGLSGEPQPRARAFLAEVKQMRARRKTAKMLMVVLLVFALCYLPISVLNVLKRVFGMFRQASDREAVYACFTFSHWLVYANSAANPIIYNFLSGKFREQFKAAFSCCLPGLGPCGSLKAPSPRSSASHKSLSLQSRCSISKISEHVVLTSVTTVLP
OX1R antag-2 – OX1R (human) antagonism | OX1R-expressing cells, FRET antagonist read-out | hit rate 1.8% among 330,000 | inhibition, % at 6.6 µM; in the data active = inhibition mostly above about 38%, no sharp cut-off; inactive = mostly below about 40%
TAAR1 antagonist – human TAAR1 antagonism | CHO RD-HGA16 TAAR1, Fluo-8 calcium fluorescence, antagonist | inhibition, % at 3 µM | hit rate 1.5% among 360,000 | AID 624466;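 active = inhibition above a per-plate cutoff, the mean inhibition of test compounds on that plate plus 3 SD, cut at about 49% in these data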
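Test system: RD-HGA16 CHO cells with stable hTAAR1 and Gα16 / Probe or stimulus: EC80 β-phenethylamine stimulus / Times: seeding 17-24 h prior, 75-min 37 °C, 30-min RT dye loading / Detection: Fluo-8 calcium-sensitive fluorescence / Read-out basis: % inhibition scaled between DMSO and EC80 PEA controls / Repeats: singlicate, one well per test compound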
TAAR1 ag – human TAAR1 agonism; CHO RD-HGA16 TAAR1, Fluo-8 calcium fluorescence; vehicle wells 0%, saturating PEA agonist 100%; Q96RJ0; activation, % at 3 µM; hit rate 0.99% among 360,000;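 active = activation above the mean activation of all test compounds in the run plus 3 SD, cut at about 38% in these data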
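Test system: RD-HGA16 (CHO) cells co-expressing Gα16 and hTAAR1; dosing: one-point dosing at 3 µM (nominal); timing: 17-24 h seeding, 75 min 37 °C dye, 30 min RT; signal: kinetic Fluo-8 calcium fluorescence; read-out basis: % activation relative to PEA EC100 response; controls: DMSO and PEA EC100; replicates: n 1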
GalR3 antagonist – human GalR3 antagonism | O60755 | HEK293 GalR3-CNG cAMP membrane potential fluorescence; galR3 body fused to GalR1 C-terminus | inhibition, % at 3 µM | hit rate 0.44% among 360,000;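 active = inhibition above the screen-wide average plus 3 SD, cut at about 13% in these data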;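 note: forskolin and galanin both at EC90 stimulate the cells; cAMP rise reported by CNG channel membrane potential dye signal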
Target sequence (O60755 1-299 limits assumed): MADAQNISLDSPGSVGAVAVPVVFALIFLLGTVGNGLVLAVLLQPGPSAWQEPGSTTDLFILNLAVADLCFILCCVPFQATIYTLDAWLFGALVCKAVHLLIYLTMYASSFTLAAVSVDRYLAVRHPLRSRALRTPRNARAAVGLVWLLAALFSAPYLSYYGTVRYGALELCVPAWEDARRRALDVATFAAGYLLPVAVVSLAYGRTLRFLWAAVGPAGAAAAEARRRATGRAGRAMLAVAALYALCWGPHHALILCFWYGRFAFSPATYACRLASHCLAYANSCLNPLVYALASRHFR
CHO parental Ca – counter-screen: ATP calcium response change in parental CHO cells; parental CHO-K1, ATP-induced calcium, Fluo-8 fluorescence; inhibition, % at 5.6 µM; hit rate 0.63% among 330,000; AID 463079;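 active = inhibition above that plate's mean sample inhibition plus 3 SD, cut at about 26% in these data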
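Assay system: parental CHO cells; Read-out basis: percent inhibition of ATP-evoked calcium rise, normalized to controls; Benchmarks: ATP and no-ATP DMSO wells; Compound dosing: single nominal dose of 5.6 µM per compound; Signal: Fluo-8 calcium dye fluorescence; Also added: ATP as calcium-mobilizing challenge; Repeats: singlicate.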
Each line names hits and unclear results; the compound was inactive in the other large screens.

C/C(=N\NC(=O)c1ccc(Br)cc1)C1C(=O)c2ccccc2C1=O	OX1R antag-2 55
CC(C)c1nc2sc3c(=O)[nH]c(=S)[nH]c3c2c2c1CCCC2	none
Nc1nonc1-n1nnc(C(=O)N/N=C/c2cccnc2)c1-c1ccccc1	none
O=C(c1nnsc1S(=O)(=O)c1ccc(Cl)cc1)N1CCOCC1	GalR3 antagonist 22 (no result: OX1R antag-1, OX1R antag-2, CHO parental Ca)
COc1ccc(C2=NN(C(=O)CSc3nnc(-c4ccccc4F)o3)C(c3ccco3)C2)cc1 (stereo unspecified)	none
CC(CCNC(=O)c1ccccc1)(CCNC(=O)c1ccccc1)[N+](=O)[O-]	none (no result: OX1R antag-1, OX1R antag-2, CHO parental Ca)
CCCCN1C(=O)/C(=C/C=C2/CC(C)(C)CN2C)SC1=S	OX1R antag-1 46, CHO parental Ca 47
N[C@@H](CCC(=O)N[C@@H](CSN=O)C(=O)NCC(=O)O)C(=O)O	none (no result: GalR3 antagonist)
COCCN1C(=O)/C(=C/c2ccc(N3CCCC3)cc2)SC1=S	OX1R antag-1 50, TAAR1 antagonist 50, TAAR1 ag 52, CHO parental Ca 42
CN(C)CCN(Cc1cccs1)c1ccccn1	none
CCC(=O)N1CCN(c2ccc(NC(=O)c3ccc(N4CCOCC4)c([N+](=O)[O-])c3)cc2)CC1	none
Cc1cc(=O)[nH]c(SCC(=O)C23CC4CC(CC(C4)C2)C3)c1C#N	OX1R antag-2 40
O=C1N=C(N2CCOCC2)S/C1=C\c1cccnc1	OX1R antag-2 36.7
Cc1ccc(S(=O)(=O)N(Cc2cccnc2)Cc2cc3ccccc3[nH]c2=O)cc1	none
COc1ccc(NCc2cc3cc(OC)ccc3[nH]c2=O)cc1	OX1R antag-2 47.0
CN1CCN(c2ccc(C(F)(F)F)cc2NC(=O)Nc2ccccc2)CC1	TAAR1 ag 52.5
COc1cc(/C=C2\SC(=S)N(NS(=O)(=O)c3ccccc3)C2=O)ccc1O	CHO parental Ca 44
COc1ccc(/C=C2\SC(=S)N(CCC(=O)N3CCCCC3)C2=O)cc1	none
CCCSc1ccc([C@@H]2[C@@H]3C(=O)N(CC)C(=O)[C@@H]3[C@]3(C(=O)OC)CCCCN23)cc1OC	none
CCn1c2ccc(Cl)cc2c2nc3ccccc3nc21	OX1R antag-2 69
O=C(Cn1cnc2c(nnn2-c2cccc(Cl)c2)c1=O)N1CCCC1	none
Cc1[nH]c2ccc(-c3nnc(SCC(=O)c4ccc(F)cc4)o3)cc2c1C	none
COc1ccc(NC(=O)N2C[C@H]3CON(C)[C@H]3C[C@H]2c2ccc(N3CCCCC3)cc2)cc1	none (no result: OX1R antag-1, OX1R antag-2, CHO parental Ca)
COC(=O)c1ccc(-c2c(-c3ccccc3)ncc3cc(F)ccc23)cc1	none
CC1(C)CC1C(=O)Nc1ccc([N+](=O)[O-])cc1Br (stereo unspecified)	none
COc1cc(/C=C2/SC(=NCc3ccccc3)N(Cc3ccccc3)C2=O)ccc1O	none
O=C(C1CCCN(S(=O)(=O)c2cccc3nonc23)C1)N1CCN(c2ccccc2Cl)CC1 (stereo unspecified)	none
C=CCN1C(=O)S/C(=C\c2ccc3c(c2)n(C)c(=O)n3C)C1=O	none
CC(=O)Nc1ccc(NS(=O)(=O)c2ccc(Cl)s2)cc1	none
CCOC(=O)Nc1cccc(OCC(=O)Nc2ccc(OC)cc2OC)c1	none
Oc1ccccc1/C=N/Nc1nccnc1Cl	TAAR1 ag 41
CC(C)CNC(=O)C1C(=O)Nc2ccccc2C(=O)N1C(C)(C)C (stereo unspecified)	none (no result: OX1R antag-1, OX1R antag-2, CHO parental Ca)
CC(C)C(=O)Nc1nnc(CSCc2ccccc2F)s1	none
O=c1[nH]c(/C=C\c2cccnc2)c([N+](=O)[O-])c(=O)[nH]1	OX1R antag-2 54
Nc1ccc2oc3ccccc3c2c1	none
COc1cccc(Nc2nnc(SCc3cc([N+](=O)[O-])cc4c3OCOC4)s2)c1	OX1R antag-2 68
CCCNc1nc(Nc2ccc(C)c(Cl)c2)c2cnn(C)c2n1	none
N#C/C(=C\c1ccc(O)cc1)c1nc2ccccc2o1	none
COCC(C)NC(=O)c1nn(Cc2ccccc2)c(=O)c2ccccc12 (stereo unspecified)	OX1R antag-2 74
Cc1nn(C)c(C)c1Sc1ccc(Br)cc1	none
CCN(c1ccccc1)S(=O)(=O)c1ccc(NC(=O)c2nc(S(C)(=O)=O)ncc2Cl)cc1	OX1R antag-1 61.8, CHO parental Ca 45.9 (no result: TAAR1 antagonist, TAAR1 ag, GalR3 antagonist)
CCc1ccc([C@@H]2CC=C(C(=O)O)[C@H](c3ccccc3F)N2S(=O)(=O)c2ccc(C)cc2)cc1	OX1R antag-2 59.5
Cc1ccn2cc(CCNC(=O)C3CC=CCC3C(=O)O)nc2c1 (stereo unspecified)	none
CN(c1ncnc(N)c1[N+](=O)[O-])C1CCCCC1	none
CCOC(=O)CN1C(=O)S/C(=C/C=C/c2ccc(N(C)C)cc2)C1=O	OX1R antag-1 55, TAAR1 ag 45, CHO parental Ca 32
O=C(NC(Cc1ccccc1)C(=O)O)OCc1ccccc1 (stereo unspecified)	none
CCOc1ncccc1C(=O)Nc1ccc2nc(C)sc2c1	OX1R antag-2 76
COc1ccc(-n2c(C)cc(C(=O)COC(=O)c3ccc(O)cc3O)c2C)cc1	OX1R antag-1 45, CHO parental Ca 33
C[C@H](NC(=O)c1nc[nH]c1C(=O)NC1CCNCC1)C(=O)OC(C)(C)C	none
CCOC(=O)c1sc2nc3c(cc2c1N)COC(C(C)C)C3 (stereo unspecified)	none
COc1ccccc1N1CCN(C(=O)CCCN2C(=O)c3cccc4cccc(c34)C2=O)CC1	TAAR1 antagonist 50.1
COC(=O)C1=C(C)N(Cc2ccccc2)C(=NCCc2c[nH]c3ccccc23)N[C@H]1c1cccc(C(F)(F)F)c1	OX1R antag-1 67 (no result: TAAR1 antagonist, TAAR1 ag, GalR3 antagonist)
O=C(CN1CCN(c2ccc(O)cc2)CC1)Nc1ccccc1C(=O)NCCc1ccccc1	TAAR1 antagonist 63
CN(C)CCCN(C(=O)CCS(=O)(=O)c1ccccc1)c1nc2cc3c(cc2s1)OCO3	none
COc1ccccc1C1(O)CCN(CC(=O)Nc2nc(-c3ccccc3)cs2)CC1	TAAR1 antagonist 53.0
COc1ccc(C(N)c2csc(Nc3nncc4ccccc34)n2)cc1 (stereo unspecified)	TAAR1 ag 42.0 (no result: OX1R antag-1, OX1R antag-2, CHO parental Ca)
CC(C)OP(=O)(Nc1cccc2ccccc12)OC(C)C	none
Cc1nc2cc(-c3ccc(Cl)cc3)nn2c(C)c1CCC(=O)NC(C)c1ccc2c(c1)OCCO2 (stereo unspecified)	OX1R antag-2 49.4
